A selection: hits, their analogues and other compounds. The true share with any hit is near 6.4%.
HUVEC prolif 384: human endothelial cell proliferation inhibition. HUVEC proliferation, CellTiter-Glo luminescence, 72 h; active compounds read low. viability, % at 10 µM (by protocol). 86,000 compounds, 1.1% hits;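 active means viability at or below 30%; inactive means viability above 30%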;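 further: 100% = median luminescence of DMSO-only cell control wells on each plate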
Fibroblast inh: blocks proliferation of human lung fibroblasts; LL 47 human lung fibroblast viability, ATP luminescence; active compounds read low; viability, % at 10 µM; 85,000 compounds, 1.1% hits;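 active means viability at or below 50% in the single dose screen; inactive means viability above 50%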;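 further: compound exposure lasted 72 h before the ATP readout; 100% = median luminescence of untreated cell-only wells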
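Assay system: human lung fibroblast line LL 47, low passage. Input: 1,150 fibroblasts seeded per well. Times: overnight cell rest, 72 h compound treatment at 37 °C. Evaluation: % viability of median cell-only signal. Technique: luminescent ATP detection, CellTiter-Glo. Control set: cell-only wells, no compound.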
H69AR inhibit: blocks growth of human H69AR lung tumor cells; AID 598; viability, % at 10 µM; 85,000 compounds, 6% hits; H69AR lung tumor viability, ATP luminescence, 72 h; active compounds read low;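 active means viability at or below 40%; inactive means viability above 40%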;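 further: multidrug resistant small cell line overexpressing MRP-1 efflux transporter; 100% = mean luminescence of untreated control wells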
Jurkat tox 60K: cytotoxic compounds reducing Jurkat cell viability; Jurkat E6.1 viability, ATP luminescence, 48 h; 56,000 compounds, 1.2% hits; inhibition, % at 4 µM; AID 463;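 active means inhibition above the mean inhibition of all tested compounds plus 3 SD, cut at about 28% in these data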
Numbers without * were called inactive; . = not tested or not shown.

SMILES | HUVEC prolif 384 | Fibroblast inh | H69AR inhibit | Jurkat tox 60K
Cc1ccnc(NC(=O)Nc2cccc(F)c2)c1 | 95 | 93 | 87 | 2
CCOC(=O)Nc1sc2c(c1C(=O)OCC)CCC2 | 107 | 104 | 97 | .
Cc1cc(C(=O)CSc2nnc(Nc3ccccc3F)s2)c(C)n1CC1CCCO1 (configuration not stated) | 87 | 102 | 92 | -1
C/C=C/COC(=O)c1[nH]c2c(c1C)C(=O)CC(c1ccc(N(C)C)cc1)C2 (configuration not stated) | 79 | 110 | 29* | 0
CCCn1c(C)nc2c(c1=O)c1nc3ccccc3nc1n2CCC1=CCCCC1 | 73 | 86 | 13* | 7
CC(C)Cn1c(N)c(C(=O)COC(=O)CC23CC4CC(CC(C4)C2)C3)c(=O)n(C)c1=O | 72 | 98 | 75 | .
CC(=O)Nc1ccc(S(=O)(=O)N2CCCc3ccccc32)cc1 | 48 | 70 | 13* | 82*
C=C(C)COc1ccc(-c2nc(N)ncc2-c2ccc(OC)cc2)c(O)c1 | 99 | 93 | 10* | 1
CCCc1cc(=O)n2[nH]c(Cc3ccccc3)nc2n1 | 97 | 90 | 86 | -17
Cc1ccc(C)c(C(=O)CN2C(=O)c3ccccc3S2(=O)=O)c1 | 97 | 101 | 95 | .
Cc1c(N2C(=O)CSC23C(=O)Nc2ccccc23)c(=O)n(-c2ccccc2)n1C (configuration not stated) | . | . | . | -2
COCCCNc1ncnc2sc3c(c12)CCC(C)C3 (configuration not stated) | 89 | 89 | 39* | .
COc1cccc(C(=O)N(C)c2nnc(-c3ccncc3)s2)c1 | 113 | 104 | 94 | .
CC(Nc1ccc(Cl)cc1)c1cc(Cl)ccc1O (configuration not stated) | 71 | 90 | 39* | .
COc1ccc(OC)c(C2C3=C(CCCC3=O)Nc3nc4ccccc4n32)c1 (configuration not stated) | . | . | . | 16
CN1CC=C2C(C#N)=C(N)C(C#N)(C#N)[C@H](c3cccs3)[C@H]2C1 | 91 | 85 | 35* | .
OCCN(CCO)c1ncnc2c1sc1nc(N3CCOCC3)c3c(c12)CCCC3 | 78 | 88 | 72 | .
Cc1c(C(=O)OCC2CCCO2)[nH]c2c1C(=O)CC(c1ccco1)C2 (configuration not stated) | 57 | 57 | 28* | 78*
CCOC(=O)C1=C(C)NC(C)=C(C(=O)OCC)C1c1ccc(OC)cc1 | 92 | 92 | 80 | -7
CCOc1ccc(-c2nnc(NC(=O)c3ccc(OCC(C)C)c(OC)c3)o2)cc1 | 19* | 54 | 29* | 1
CCCc1cc(SCC(=O)Nc2c(C)n(C)n(-c3ccccc3)c2=O)n2c(nc3ccccc32)c1C#N | 97 | 94 | 86 | .
CC(C)C(=O)NC(c1ccco1)c1ccc2cccnc2c1O (configuration not stated) | 2.1* | 14* | 1.9* | 90*
CC(C)OP(=O)(OC(C)C)C(NC(=O)c1cccc([N+](=O)[O-])c1)C(N)=O (configuration not stated) | 102 | 105 | 94 | .
O=C(Nc1sc2c(c1C(=O)NC1CC1)CCCCCC2)c1ccco1 | 93 | 99 | 30* | -3
CCN(CC)c1nc(-c2cccc(OC)c2O)nc2ccccc12 | 83 | 87 | 55 | .
SMILES | HUVEC prolif 384 | Fibroblast inh | H69AR inhibit | Jurkat tox 60K
Cc1cc(C)c(S(=O)(=O)NCc2cn3c(C)csc3n2)cc1C | . | . | . | 5
COc1ccc(OC)c(NC(=O)Nc2ccccc2C)c1 | 108 | 108 | 93 | 7
Cn1nc(-c2ccc(C(=O)Nc3cccc(Cl)c3)cc2)c2ccccc2c1=O | 41 | 52 | 4.3* | .
CO/N=C/C(=N\Nc1ccc(OC)cc1)C(=O)c1ccc(OC)cc1 | 91 | 85 | 24* | .
CC(C)(C)c1nc(N2CCN(C(=O)c3ccco3)CC2)c2nnn(Cc3ccccc3)c2n1 | 76 | 93 | 11* | .
Nc1c(C(=O)NCc2ccco2)c2nc3ccccc3nc2n1CCc1ccc(F)cc1 | 34 | 83 | 4.0* | .
Cc1ccc(C(=O)CC2(O)C(=O)N(Cc3ccc4c(c3)OCO4)c3ccccc32)cc1 (configuration not stated) | 97 | 99 | 44 | -2
COc1ccc(N=CC2=C(O)c3ccccc3C2=O)cc1 | 83 | 104 | 35* | .
O=C(COC(=O)c1ccc(O)cc1)Nc1ccc(N2CCCCC2)cc1 | 99 | 98 | 100 | .
O=C1c2sc3nc4ccccc4n3c2C(=O)N1c1ccccc1Cl | 72 | 71 | 2.9* | -3
OCCN1CCN(CCCN2c3ccccc3Sc3ccc(Cl)cc32)CC1 | 1.8* | 28* | 1.5* | .
COc1ccc(OCc2nnc3n2N=C(c2ccc(OC)cc2)CS3)cc1 | 74 | 84 | 30* | 4
Cc1nc(Oc2ccc(Cl)cc2)c2oc3ccccc3c2n1 | 101 | 101 | 81 | .
CCN(CC)Cc1c(CC(C)C)oc(C)c1C(=O)O | 101 | 102 | 116 | .
CC(C)CCN1C(=O)c2ccccc2C1C(=O)NCc1cccnc1 (configuration not stated) | 105 | 102 | 89 | .
COc1ccc(N2CC(C(=O)O)CC2=O)cc1 (configuration not stated) | 90 | 98 | 96 | .
Cc1ccc2nc(/C(C#N)=C/c3cn[nH]c3-c3ccc(F)cc3)[nH]c2c1 | 59 | 87 | 14* | .
c1cc2c3c(cccc3c1)NC1(CCCCCC1)N2 | 5.5* | 83 | 51 | 0
COc1cc2c(cc1OC)CN(C(=O)c1cc3ccccc3oc1=O)CC2 | 64 | . | 24* | 60*
CNC(=O)C1CC(=O)N/C(=N/N=C(\C)c2cccs2)S1 (configuration not stated) | 108 | 106 | 90 | .
Cc1ccc2cc(CN(CC3CCCO3)C(=O)NC3CCCCC3)c(=O)[nH]c2c1C (configuration not stated) | 83 | 82 | 28* | 4
OC(CN1CCN(c2cccc(C(F)(F)F)c2)CC1)c1c[nH]c2ccccc12 (configuration not stated) | 67 | 58 | 2.6* | 22
COc1cc(/C=C(/C(=O)c2cccs2)c2nc3ccccc3[nH]2)cc(OC)c1O | 102 | 19* | 2.6* | .
Cc1ccccc1OCC(=O)O/N=C(\N)Cc1ccc(Cl)cc1 | 99 | 109 | 104 | .
COc1ccc(-c2nnc(NC(=O)C(C)C)o2)cc1 | 93 | 95 | 86 | -2

Screening data: PubChem, several laboratories
